# Laboratory results as given in ChEMBL document CHEMBL1132160, “Structure-antiviral activity relationship in the series of pyrimidine and purine N-[2-(2-phosphonomethoxy)ethyl] nucleotide analogues. 1. Derivatives substituted at the carbon atoms of the base” (J Med Chem, 1999).
# How the values were obtained:
# [1] = test system: HEL; test: Compound was evaluated for inhibitory activity against cytomegalovirus (CMV) AD 169 strain; NA=not active; type: functional, cell-based, Homo sapiens
# Summary of the method: (§1)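 HEL cell cultures, grown to confluence, received 100 CCID50 of virus. After 1 h adsorption, the inoculum was removed and the cultures were incubated with serial concentrations of compound (400, 200, 100, ... μg/mL).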
# [2] = test system: Human alphaherpesvirus 1; test: Inhibitory activity against herpes simplex virus type 1 (HSV-1) KOS strain.; type: functional, organism-based
# Summary of the method: (§2)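 Confluent E6SM cell cultures were inoculated with 100 CCID50 of virus and allowed 1 h for adsorption. Residual virus was then removed, and the cells were incubated with test compound at 400, 200, 100, ... μg/mL. Viral cytopathicity was scored once it reached completion in untreated infected controls.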
# [3] = test system: HEL; test: Compound was evaluated for inhibitory activity against varicella zoster virus thymidine kinase (VZV TK-) 07/1 strain; NA=not active; type: functional, cell-based, Homo sapiens
# [4] = test system: Human alphaherpesvirus 1; test: Inhibitory activity against herpes simplex virus type 1 (HSV-1) F strain; type: functional, organism-based; summary of the method: as §2
# [5] = test system: Human immunodeficiency virus 1; test: Inhibitory activity of compound against human immunodeficiency virus type 1 (HIV-1) induced cytopathogenicity in MT-4 cells; type: functional, organism-based; conditions: Human immunodeficiency virus 1, MT4
# Summary of the method: (§3)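 Human MT-4 cells (~4 × 10⁵ cells/mL) were infected with 100 CCID50 of HIV-1 (IIIB)/mL and seeded into wells containing compound dilutions. After 5 days at 37 °C, viable cells were counted by trypan blue exclusion in a blood cell counting chamber.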
# [6] = test system: Human alphaherpesvirus 1; test: Inhibitory activity against herpes simplex virus type 1 thymidine kinase (HSV-1 TK-) VMW 1837 strain.
# [7] = test system: E6SM; test: Inhibitory activity against herpes simplex virus type 2 (HSV-2) Lyons strain.; type: functional, cell-based, Homo sapiens; summary of the method: as §2
# [8] = test system: Human alphaherpesvirus 2; test: Inhibitory activity against herpes simplex virus type 2 (HSV-2) G strain.; type: functional, organism-based; summary of the method: as §2
# [9] = test system: Vaccinia virus; test: Inhibitory activity against vaccinia virus (VV).; type: functional, organism-based, Orthopoxvirus vaccinia
# Summary of the method: (§4)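 Confluent E6SM cell cultures were inoculated with 100 CCID50 of virus and left for 1 h adsorption, then residual virus was removed. Cultures were incubated with test compound at serial concentrations (400, 200, 100, ... μg/mL). Virus-induced cytopathicity was scored once it reached completion in untreated infected control cultures.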
# [10] = test system: HEL; test: Compound was evaluated for inhibitory activity against varicella zoster virus thymidine kinase (VZV TK+) YS strain; NA=not active; type: functional, cell-based, Homo sapiens; summary of the method: as §1
# [11] = test system: HEL; test: Compound was evaluated for inhibitory activity against cytomegalovirus (CMV) Davis strain; NA=Not Active; type: functional, cell-based, Homo sapiens; summary of the method: as §1
# [12] = test system: Human alphaherpesvirus 1; test: Iactivity against herpes simplex virus type 1 (HSV-1) McIntyre strain.; type: functional, organism-based; summary of the method: as §2
# [13] = test system: Human alphaherpesvirus 2; test: Inhibitory activity against herpes simplex virus type 2 (HSV-2) 196 strain.; type: functional, organism-based; summary of the method: as §2
# [14] = test system: HEL; test: Compound was evaluated for inhibitory activity against varicella zoster virus thymidine kinase (VZV TK+) OKA strain; NA=Not Active; type: functional, cell-based, Homo sapiens; summary of the method: as §1
# [15] = Inhibitory activity against murine sarcoma virus induced transformation of murine C3H/3T3 embryo fibroblasts; type: functional, Mus musculus
# Summary of the method: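 Murine C3H/3T3 embryo fibroblasts were seeded at 5 × 10⁵ cells/mL. After 24 h they were infected with 80 focus-forming units of MSV for 90–120 min at 37 °C. The medium was then replaced with fresh medium containing various compound concentrations, and transformation was examined microscopically after 6 days.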
# [16] = test system: Human alphaherpesvirus 1; test: Inhibitory activity against herpes simplex virus type 1 (HSV-1) KOS strain; type: functional, organism-based; summary of the method: as §2
# [17] = test system: Human alphaherpesvirus 2; test: Inhibitory activity against herpes simplex virus type 2 (HSV-2) Lyons strain; type: functional, organism-based; summary of the method: as §2
# [18] = test system: Vaccinia virus; test: Inhibitory activity against vaccinia virus (VV); type: functional, organism-based; conditions: Orthopoxvirus vaccinia; summary of the method: as §4
# [19] = test system: Human alphaherpesvirus 1; test: Inhibitory activity against herpes simplex virus type 1 (HSV-1) McIntyre strain; type: functional, organism-based; summary of the method: as §2
# [20] = test system: Human alphaherpesvirus 2; test: Inhibitory activity against herpes simplex virus type 2 (HSV-2) G strain; type: functional, organism-based; summary of the method: as §2
# [21] = test system: Human alphaherpesvirus 1; test: Inhibition of herpes simplex virus type 1 (HSV-1) F strain; type: functional, organism-based; summary of the method: as §2
# [22] = Inhibitory activity against herpes simplex virus type 2 (HSV-2) 196 strain; type: functional; summary of the method: as §2
# [23] = test system: Human immunodeficiency virus 2; test: Inhibitory activity against human immunodeficiency virus type 2 (HIV-2) induced cytopathogenicity in MT-4 cells; type: functional, organism-based; conditions: Human immunodeficiency virus 2, MT4
# [24] = test system: Human immunodeficiency virus 2; test: Inhibition of human immunodeficiency virus type 2 (HIV-2) induced cytopathogenicity in CEM cells; type: functional, organism-based; conditions: Human immunodeficiency virus 2, CCRF-CEM
# [25] = test system: Human immunodeficiency virus 1; test: Inhibition of human immunodeficiency virus type 1 (HIV-1) induced cytopathogenicity in CEM cells; type: functional, organism-based; conditions: Human immunodeficiency virus 1, CCRF-CEM
# Summary of the method: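 CEM cells (~3 × 10⁵ cells/mL) were infected with 100 CCID50 of HIV-1 (IIIB)/mL and plated with dilutions of compound. After 4 days at 37 °C, giant cell formation was assessed microscopically.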
# [26] = test system: Cytomegalovirus; test: Inhibitory activity against cytomegalovirus (CMV) AD 169 strain; type: functional, organism-based; conditions: Human betaherpesvirus 5; summary of the method: as §1
# [27] = test system: E6SM; test: Compound was evaluated for inhibitory activity against herpes simplex virus type 1 thymidine kinase (HSV-1 TK-) B2006 strain; NA=not active; type: functional, cell-based, Homo sapiens; summary of the method: as §2
# [28] = test system: Cytomegalovirus; test: Inhibitory activity against cytomegalovirus (CMV) Davis strain; type: functional, organism-based; conditions: Human betaherpesvirus 5; summary of the method: as §1
# [29] = test system: MT4; test: Inhibitory activity of compound against human immunodeficiency virus type 1 (HIV-1) induced cytopathogenicity in MT-4 cells; NA=Not Active; type: functional, cell-based; summary of the method: as §3
# [30] = test system: MT4; test: Antiviral activity against human immunodeficiency virus type 2 (HIV-2) in MT-4 cells; type: functional, cell-based
# [31] = test system: Human immunodeficiency virus 1; test: Antiviral activity against human immunodeficiency virus type-1 (HIV-1) in MT-4 cells; type: functional, organism-based; conditions: Human immunodeficiency virus 1, MT4; summary of the method: as §3
# [32] = test system: Vaccinia virus; test: Compound was evaluated for inhibitory activity against vaccinia virus (VV); NA=not active; type: functional, organism-based, Orthopoxvirus vaccinia; summary of the method: as §4
SMILES,EC50 [1],EC50 [2],EC50 [3],EC50 [4],EC50 [5],EC50 [6],EC50 [7],EC50 [8],EC50 [9],EC50 [10],EC50 [11],EC50 [12],EC50 [13],EC50 [14],EC50 [15],EC50 [20],EC50 [23],EC50 [26],EC50 [27],EC50 [28],other results
CC(C)OP(=O)(COCCn1ccc(O)cc1=O)OC(C)C,Not Active,Not Active,Not Active,Not Active,> 200 µg/mL,Not Active,Not Active,Not Active,Not Active,Not Active,Not Active,Not Active,Not Active,Not Active,,,,,,,
CCOP(=O)(O)COCCn1cnc2c(N)nc(N)nc21,Not Active,,,,> 100 µg/mL,,,,,,Not Active,,,,> 200 µg/mL,70 µg/mL,> 400 µg/mL,,,,EC50 [16]: 300 µg/mL; EC50 [17]: 150 µg/mL; EC50 [18]: > 400 µg/mL; EC50 [19]: 300 µg/mL; EC50 [21]: 200 µg/mL; EC50 [22]: 300 µg/mL
CCOP(=O)(O)COCCn1cnc2c(N)ncnc21,Not Active,Not Active,,,,,,,,,Not Active,,,,120 µg/mL,70 µg/mL,,,,,EC50 [17]: 150 µg/mL; EC50 [24]: > 100 µg/mL; EC50 [19]: 300 µg/mL; EC50 [25]: > 100 µg/mL; EC50 [21]: 150 µg/mL; EC50 [22]: 150 µg/mL
Nc1ncnc2c1nc(Br)n2CCOCP(=O)(O)O,,Not Active,,Not Active,> 100 µg/mL,Not Active,Not Active,Not Active,Not Active,,,Not Active,Not Active,,> 200 µg/mL,,> 100 µg/mL,> 50 µg/mL,Not Active,> 50 µg/mL,EC50 [24]: > 100 µg/mL; EC50 [25]: > 100 µg/mL
Nc1ccnc2c1ncn2CCOCP(=O)(O)O,,,,,,,,,,,,,,,13.8 µg/mL,> 400 µg/mL,,> 400 µg/mL,,> 400 µg/mL,EC50 [16]: > 400 µg/mL; EC50 [18]: > 400 µg/mL; EC50 [29]: Not Active
Cc1ncnc2c1ncn2CCOCP(=O)(O)O,,Not Active,Not Active,Not Active,> 400 µg/mL,Not Active,Not Active,Not Active,Not Active,Not Active,,Not Active,Not Active,Not Active,> 200 µg/mL,,,100 µg/mL,Not Active,200 µg/mL,
Nc1nc(S)c2ncn(CCOCP(=O)(O)O)c2n1,,,,,,,,,,,,,,,1 µg/mL,,,,,,EC50 [30]: 8.9 µg/mL; EC50 [31]: 9.5 µg/mL
CCOP(=O)(COCCn1cnc2c(N)nc(N)nc21)OCC,Not Active,Not Active,Not Active,Not Active,> 400 µg/mL,Not Active,Not Active,Not Active,Not Active,Not Active,,Not Active,Not Active,Not Active,> 200 µg/mL,,> 400 µg/mL,,Not Active,,
Nc1ccn(CCOCP(=O)(O)O)c(=O)n1,,,,,,,Not Active,,,,,Not Active,,,> 200 µg/mL,300 µg/mL,,75 µg/mL,Not Active,70 µg/mL,EC50 [16]: 300 µg/mL; EC50 [21]: 300 µg/mL; EC50 [22]: 300 µg/mL; EC50 [29]: Not Active
Cc1cn(CCOCP(=O)(O)O)c(=O)nc1N,Not Active,Not Active,Not Active,Not Active,> 100 µg/mL,Not Active,Not Active,Not Active,,Not Active,Not Active,Not Active,Not Active,Not Active,> 200 µg/mL,,,,Not Active,,EC50 [32]: Not Active
CSc1ncnc2c1ncn2CCOCP(=O)(O)O,,Not Active,,Not Active,> 200 µg/mL,Not Active,Not Active,Not Active,Not Active,,,Not Active,Not Active,,> 200 µg/mL,,> 400 µg/mL,> 400 µg/mL,Not Active,> 400 µg/mL,
CC(C)OP(=O)(COCCn1ncc(N)nc1=O)OC(C)C,,Not Active,,Not Active,,Not Active,Not Active,Not Active,Not Active,,,Not Active,Not Active,,> 100 µg/mL,,,> 100 µg/mL,,> 100 µg/mL,EC50 [29]: Not Active
